Assay results taken from ChEMBL document CHEMBL1140976, “1,2,3,4-tetrahydro-2-thioxopyrimidine analogs of combretastatin-A4” (Eur J Med Chem, 2008).

Columns and labels:
Assay type in all cases: functional, cell-based
L1210 = assay: Cytotoxicity against mouse L1210 cells after 72 hrs by MTT assay; conditions: L1210, 72 h
Procedure, shortened: (§1)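 72-h MTT assay on murine cell lines (B16 melanoma, L1210 leukemia) grown in culture. IC50 is the compound concentration needed to reduce the cell population by 50% relative to an untreated control.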

B16 = assay: Cytotoxicity against mouse B16 cells after 72 hrs by MTT assay; conditions: B16, 72 h; procedure, shortened: as §1
A10 = assay: Reduction of cellular microtubules in interphase rat A10 cells
Procedure, shortened: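 Interphase cellular microtubules scored in A-10 aortic smooth muscle cells after exposure to compound. EC50 is the effective concentration that causes 50% loss of cellular microtubules.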

Structure (SMILES) | IC50 (L1210) [µM] | IC50 (B16) [µM] | EC50 (A10) [µM]
COc1ccc(C2C=C(c3cc(OC)c(OC)c(OC)c3)NC(=S)N2)cc1OC (stereo unspecified) | 56.3 | > 100 | –
COc1ccc(OC)c(C2C=C(c3cc(OC)c(OC)c(OC)c3)NC(=S)N2)c1 (stereo unspecified) | 32 | 36 | –
COc1ccc(C2C=C(c3cc(OC)c(OC)c(OC)c3)NC(=S)N2)cc1[N+](=O)[O-] (stereo unspecified) | > 100 | > 100 | –
COc1cc(C2=CC(c3ccc(Cl)cc3)NC(=S)N2)cc(OC)c1OC (stereo unspecified) | 48.3 | 55.5 | –
COc1cc(C2=CC(c3cc(OC)c(OC)c(OC)c3)NC(=S)N2)cc(OC)c1OC (stereo unspecified) | > 100 | > 100 | –
COc1cc(OC)c(C2C=C(c3cc(OC)c(OC)c(OC)c3)NC(=S)N2)c(OC)c1 (stereo unspecified) | 5.7 | 6.3 | –
COc1cc(OC)c(C2C=C(c3cc(OC)ccc3OC)NC(=S)N2)c(OC)c1 (stereo unspecified) | 0.4 | 6.1 | 2.9
COc1ccc(OC)c(C2=CC(c3ccc(OC)c([N+](=O)[O-])c3)NC(=S)N2)c1 (stereo unspecified) | 2.2 | 42 | –
COc1cccc(C2C=C(c3cc(OC)c(OC)c(OC)c3)NC(=S)N2)c1 (stereo unspecified) | > 100 | 59.5 | –
COc1ccc(C2C=C(c3cc(OC)c(OC)c(OC)c3)NC(=S)N2)cc1O (stereo unspecified) | 0.5 | 6 | 4.4
COc1cc(C2=CC(c3ccc([N+](=O)[O-])cc3)NC(=S)N2)cc(OC)c1OC (stereo unspecified) | > 100 | > 100 | –
COc1ccc(/C=C\c2cc(OC)c(OC)c(OC)c2)cc1O [COMBRETASTATIN A4] | 0.002 | 0.003 | –
